Test results as given in ChEMBL document CHEMBL2034958, “Peptidolipins B-F, antibacterial lipopeptides from an ascidian-derived Nocardia sp” (2012).
≈ marks a conversion by molar mass, not a printed value. Calls of active or inactive are those of the source. The calls are words filed in the database; no cut-off is given here.

How the values were obtained:
Staphylococcus aureus [1] = assay: Antibacterial activity against methicillin-susceptible Staphylococcus aureus ATCC 29213 after 18 hrs; format: functional; conditions: ATCC 29213, 18 h
Summary of the method: (§1)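 Dilution susceptibility test for aerobic bacteria. Compounds dissolved in DMSO and serially diluted to 10 concentrations (0.125–64 μg/mL) in 96-well plates, run in triplicate. Vancomycin served as control, with six untreated media controls per plate. Incubation at 33 °C for 18 h; MIC read as the lowest concentration inhibiting visible growth.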

Staphylococcus aureus [2] = assay: Antibacterial activity against methicillin-resistant Staphylococcus aureus ATCC 33591 after 18 hrs; format: functional; conditions: ATCC 33591, 18 h; summary of the method: as §1
Staphylococcus aureus [3] = assay: Bacteriostatic activity against methicillin-susceptible Staphylococcus aureus ATCC 29213 after 18 hrs; format: functional, organism-based
Summary of the method: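 Broth dilution susceptibility test for aerobic bacteria against MSSA ATCC 29213. Compounds in DMSO, serially diluted to 10 concentrations (0.125−64 μg/mL) in 96-well plates, tested in triplicate with vancomycin control and six untreated media controls per plate. Incubated at 33 °C for 18 h. MIC was the lowest concentration without visible growth. Inhibited wells were swabbed onto LB plates to distinguish bacteriostatic from bactericidal.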

Staphylococcus aureus [4] = assay: Bacteriostatic activity against methicillin-resistant Staphylococcus aureus ATCC 33591 after 18 hrs; format: functional, organism-based
Summary of the method: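 After the 18 h, 33 °C microdilution MIC plate, a sterile swab dipped into each well showing growth inhibition was inoculated onto an LB plate to tell bactericidal from bacteriostatic action.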

Compound | MIC (Staphylococcus aureus [1]) | MIC (Staphylococcus aureus [2]) | Activity (Staphylococcus aureus [3]) | Activity (Staphylococcus aureus [4])
CCCCCCCCCCCCCCCCCCCCCCCCCCC[C@@H]1CC(=O)N[C@H]([C@H](C)O)C(=O)N[C@@H](C(C)C)C(=O)N[C@@H](C)C(=O)N2CCC[C@@H]2C(=O)N[C@H]([C@@H](C)CC)C(=O)N[C@@H](C(C)C)C(=O)N[C@@H]([C@@H](C)OC)C(=O)O1 [PEPTIDOLIPIN D] | > 64 µg/mL | > 64 µg/mL |  | 
CCCCCCCCCCCCCCCCCCCCCCCCC[C@@H]1CC(=O)N[C@H]([C@H](C)O)C(=O)N[C@@H](C(C)C)C(=O)N[C@@H](C)C(=O)N2CCC[C@@H]2C(=O)N[C@H]([C@@H](C)CC)C(=O)N[C@@H](C(C)C)C(=O)N[C@@H]([C@@H](C)OC)C(=O)O1 [PEPTIDOLIPIN C] | > 64 µg/mL | > 64 µg/mL |  | 
CCCCCCCC/C=C\CCCCCCCCCCCCCCC[C@@H]1CC(=O)N[C@H]([C@H](C)O)C(=O)N[C@@H](C(C)C)C(=O)N[C@@H](C)C(=O)N2CCC[C@@H]2C(=O)N[C@H]([C@@H](C)CC)C(=O)N[C@@H](C(C)C)C(=O)N[C@@H]([C@@H](C)OC)C(=O)O1 [PEPTIDOLIPIN E] | 64 µg/mL (≈ 57.3 µM) |  | Active | Active
CCCCCCCCCCCCCCCCCCCCCCC[C@@H]1CC(=O)N[C@H]([C@H](C)O)C(=O)N[C@@H](C(C)C)C(=O)N[C@@H](C)C(=O)N2CCC[C@@H]2C(=O)N[C@H]([C@@H](C)CC)C(=O)N[C@@H](C(C)C)C(=O)N[C@@H]([C@@H](C)OC)C(=O)O1 [PEPTIDOLIPIN B] |  | 64 µg/mL (≈ 58.7 µM) | Active | Active
